The values below come from ChEMBL document CHEMBL5120833, “Structure-based design of novel donepezil-like hybrids for a multi-target approach to the therapy of Alzheimer's disease” (Eur J Med Chem, 2022).

Data set [1] deals with T1, Cholinesterase (Homo sapiens, UniProt P06276). Put plainly: Inhibition of human BuChE at 10 uM by Ellman's spectrophotometric method. Put shortly: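 Percent inhibition of human BChE at a fixed 10 μM inhibitor concentration, by modified Ellman spectrophotometric assay in 96-well format. Incubations were run in duplicate. Values are the mean ± SEM of three independent experiments.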
T1 sequence (P06276 whole entry): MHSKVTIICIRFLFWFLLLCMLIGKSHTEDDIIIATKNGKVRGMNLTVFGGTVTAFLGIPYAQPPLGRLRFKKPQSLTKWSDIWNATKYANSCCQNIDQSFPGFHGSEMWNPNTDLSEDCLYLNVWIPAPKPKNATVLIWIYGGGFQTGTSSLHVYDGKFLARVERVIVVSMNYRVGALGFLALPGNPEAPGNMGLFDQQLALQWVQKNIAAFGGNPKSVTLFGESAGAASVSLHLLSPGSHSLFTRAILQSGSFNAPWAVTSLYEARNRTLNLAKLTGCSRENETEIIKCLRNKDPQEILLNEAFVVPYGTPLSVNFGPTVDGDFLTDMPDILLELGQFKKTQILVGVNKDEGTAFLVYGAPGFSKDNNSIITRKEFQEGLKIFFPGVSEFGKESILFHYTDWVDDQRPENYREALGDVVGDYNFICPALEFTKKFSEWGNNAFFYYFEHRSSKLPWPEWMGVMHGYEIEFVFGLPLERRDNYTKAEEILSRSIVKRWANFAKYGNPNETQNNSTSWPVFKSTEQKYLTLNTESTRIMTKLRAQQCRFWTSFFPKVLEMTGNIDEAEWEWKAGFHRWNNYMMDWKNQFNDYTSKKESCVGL

Data set [2] concerns the target T2, Acetylcholinesterase (Homo sapiens, UniProt P22303). Put plainly: Inhibition of human AChE by Ellman's spectrophotometric method.
The target in data set [3] is T3, Fatty-acid amide hydrolase 1 (Homo sapiens, UniProt O00519).
T3 sequence (O00519 whole entry): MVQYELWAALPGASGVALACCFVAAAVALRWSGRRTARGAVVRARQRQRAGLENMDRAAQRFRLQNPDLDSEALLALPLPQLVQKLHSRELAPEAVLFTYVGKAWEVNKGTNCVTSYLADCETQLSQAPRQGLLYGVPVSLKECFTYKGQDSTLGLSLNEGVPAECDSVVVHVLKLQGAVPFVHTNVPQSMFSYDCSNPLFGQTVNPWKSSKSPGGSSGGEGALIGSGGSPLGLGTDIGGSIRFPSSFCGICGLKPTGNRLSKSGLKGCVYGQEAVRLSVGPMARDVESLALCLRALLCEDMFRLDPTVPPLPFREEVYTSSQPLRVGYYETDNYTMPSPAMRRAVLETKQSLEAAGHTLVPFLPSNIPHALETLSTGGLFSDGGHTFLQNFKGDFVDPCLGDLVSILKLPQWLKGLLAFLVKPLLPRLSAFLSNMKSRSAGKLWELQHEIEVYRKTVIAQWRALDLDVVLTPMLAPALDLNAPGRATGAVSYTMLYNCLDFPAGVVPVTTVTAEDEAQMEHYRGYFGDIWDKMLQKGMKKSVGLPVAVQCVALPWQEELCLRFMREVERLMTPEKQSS
Put plainly: Inhibition of human recombinant FAAH using AMC-AA as substrate preincubated with enzyme for 10 mins followed by substrate addition for 2 hrs by fluorometric analysis. Put shortly:
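Human recombinant FAAH preincubated with inhibitor at several concentrations for 10 min at room temperature with orbital shaking in Tris-HCl 125 mM, Na2EDTA 1 mM, pH 9.0. AMC-AA substrate (5 µM final) added, then 2 h at 37 °C with fluorescence read every 30 s (ex 340, em 450 nm). Percent inhibition taken against no-inhibitor and no-enzyme wells. IC50 given as mean ± SEM of at least two independent triplicate runs.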

The target of data set [4] is Amyloid-beta precursor protein (Homo sapiens) (UniProt P05067). Put plainly: Inhibition of amyloid beta (1 to 40) (unknown origin) aggregation at 100 uM incubated for 2 hrs by Thioflavin T based fluorometric assay. In outline: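 Aβ40 (30 µM final) co-incubated with inhibitor (100 µM final) in PBS pH 7.4 containing 2% HFIP, 2 h at 25 °C. Thioflavin T (25 µM) then added and fluorescence read. Run in triplicate, reported as mean ± SEM.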
Sequence of Amyloid-beta precursor protein (Homo sapiens) (P05067 whole entry): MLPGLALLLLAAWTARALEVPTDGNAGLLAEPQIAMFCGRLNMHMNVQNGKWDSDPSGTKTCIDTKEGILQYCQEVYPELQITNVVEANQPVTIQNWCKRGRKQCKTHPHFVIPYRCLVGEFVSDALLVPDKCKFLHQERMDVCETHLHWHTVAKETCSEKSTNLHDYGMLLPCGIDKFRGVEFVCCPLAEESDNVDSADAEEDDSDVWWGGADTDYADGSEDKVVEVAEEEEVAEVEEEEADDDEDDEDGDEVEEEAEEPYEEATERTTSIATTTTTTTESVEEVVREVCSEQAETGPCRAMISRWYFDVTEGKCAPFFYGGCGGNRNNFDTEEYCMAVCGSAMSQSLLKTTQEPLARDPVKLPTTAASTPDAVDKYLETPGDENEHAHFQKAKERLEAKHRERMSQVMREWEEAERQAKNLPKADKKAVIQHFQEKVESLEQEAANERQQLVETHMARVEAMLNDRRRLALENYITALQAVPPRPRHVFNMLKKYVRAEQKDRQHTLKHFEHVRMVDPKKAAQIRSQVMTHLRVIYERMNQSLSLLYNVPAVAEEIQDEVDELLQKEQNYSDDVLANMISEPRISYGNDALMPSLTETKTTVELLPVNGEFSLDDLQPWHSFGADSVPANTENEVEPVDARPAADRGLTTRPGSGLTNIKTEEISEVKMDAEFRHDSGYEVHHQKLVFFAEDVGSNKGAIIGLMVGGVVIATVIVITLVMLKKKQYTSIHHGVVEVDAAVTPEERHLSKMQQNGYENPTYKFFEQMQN

Data set [5] in a line: Cytotoxicity against human SH-SY5Y cells assessed as inhibition of cell viability incubated for 48 hrs by MTT assay. In kind it is toxicity, cell-based. In outline: (§1)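 Cells from ATCC; SH-SY5Y grown in 1:1 MEM/Ham's F12, HepG2 in MEM with NEAA, both with 10% heat-inactivated FBS, glutamine, penicillin-streptomycin, 37 °C, 5% CO2. Seeded 10,000-25,000 cells/well, next day exposed to half-log serial dilutions (100 µM to 100 nM) in 1% DMSO final, with untreated controls. After 24 or 48 h, MTT 0.5 mg/mL for 3–4 h at 37 °C; formazan dissolved in DMSO/EtOH 1:1, absorbance 570 nm.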

A short description of data set [6]: Cytotoxicity against human SH-SY5Y cells assessed as inhibition of cell viability incubated for 24 hrs by MTT assay. In kind it is toxicity, cell-based. Put shortly: as §1
Data set [7] can be described thus: Metal chelating activity assessed as compound-Cu2+ complex formation at stoichiometric ratio of 1:1 in 30% w/w DMSO/H2O medium by ESI-MS spectral analysis. Put shortly: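 ESI-MS on an ion-trap instrument in positive and negative ion modes of Cu2+:ligand 1:1 solution in 30% w/w DMSO/H2O. Ligand concentration 2.6×10^-4 M, pH 5.68. Spray voltage ±4.5 kV, capillary temperature 280 °C, N2 sheath gas.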

For data set [8], the target named is T1, Cholinesterase. Put plainly: Potency index, ratio of donepezil IC50 to test compound IC50 for inhibition of human BuChE by Ellman's spectrophotometric method.
The nature of data set [9]: Cytotoxicity against human HepG2 cells assessed as inhibition of cell viability incubated for 24 hrs by MTT assay. In kind it is toxicity, cell-based. Put shortly:
as §1

Data set [10] is described as follows: Metal chelating activity assessed as Cu2+-compound complex formation by measuring global formation constant, log(beta)(CumHhLl) in 30% DMSO/water medium by pH potentiometric analysis. Put shortly:
(§2)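 Cu2+ binding measured by pH-potentiometric titration in 30% w/w DMSO/H2O at 25.0 ± 0.1 °C, ionic strength 0.1 M KCl, with 0.08 M KOH as titrant. Ligand concentration was 4.4×10^-4 M, with Cu:L ratios of 0:1, 1:1 and 1:2. Glass and Ag/AgCl electrodes were checked by HCl/KOH calibration (Gran's method), pKw 14.66. Protonation and complex stability constants came from fitting the data to an equilibrium model.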

A short description of data set [11]: Protonation constant of the compound, logKi in 30% w/w DMSO/H2O medium. In kind it is physicochemical. In outline:
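pH-potentiometric titration in 30% w/w DMSO/H2O at 25.0 ± 0.1 °C, ionic strength 0.1 M KCl, titrant 0.08 M KOH, ligand 4.4×10^-4 M. Glass and Ag/AgCl electrodes conditioned in DMSO/water mixtures and calibrated by HCl/KOH titration (Gran's method); pKw 14.66. Stepwise protonation constants obtained by fitting the titration data.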

Data set [12] is described as follows: Metal chelating activity assessed as Cu2+-compound complex formation at Cu2+:compound concentration ratio of 1:1 to 1:2 in 30% DMSO/water medium by pH potentiometric analysis. Put shortly: as §2
The target in data set [13] is T2, Acetylcholinesterase. Put plainly: Potency index, ratio of donepezil IC50 to test compound IC50 for inhibition of human AChE by Ellman's spectrophotometric method.
Data set [14] is described as follows: Cytotoxicity against human HepG2 cells assessed as inhibition of cell viability incubated for 48 hrs by MTT assay. In kind it is toxicity, cell-based. In outline:
as §1

The nature of data set [15]: Metal chelating activity assessed as compound-Zn2+ complex formation at compound:Zn2+ concentration ratio of 1:1 in DMSO-d6/D2O medium by 1H-NMR analysis.
Data set [16] addresses T1, Cholinesterase. Put plainly: Inhibition of human BuChE by Ellman's spectrophotometric method. Put shortly:
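Human BChE, modified Ellman spectrophotometric assay in 96-well format. Incubations were run in duplicate. IC50 was determined for inhibitors giving >60% inhibition, from seven final concentrations (10⁻⁵ to 10⁻¹¹ M) diluted in work buffer from a 1000 μM DMSO stock. Values are the mean ± SEM of three independent experiments.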

The species entered for data set [17] is Homo sapiens. Put plainly: Selectivity index, ratio of IC50 for human BuChE to IC50 for human AChE.

Molecules are shown by their SMILES. Activity calls are given as the source filed them. The rule behind the calls is not given here. Some results are limits rather than exact numbers.

T2 sequence (P22303 whole entry): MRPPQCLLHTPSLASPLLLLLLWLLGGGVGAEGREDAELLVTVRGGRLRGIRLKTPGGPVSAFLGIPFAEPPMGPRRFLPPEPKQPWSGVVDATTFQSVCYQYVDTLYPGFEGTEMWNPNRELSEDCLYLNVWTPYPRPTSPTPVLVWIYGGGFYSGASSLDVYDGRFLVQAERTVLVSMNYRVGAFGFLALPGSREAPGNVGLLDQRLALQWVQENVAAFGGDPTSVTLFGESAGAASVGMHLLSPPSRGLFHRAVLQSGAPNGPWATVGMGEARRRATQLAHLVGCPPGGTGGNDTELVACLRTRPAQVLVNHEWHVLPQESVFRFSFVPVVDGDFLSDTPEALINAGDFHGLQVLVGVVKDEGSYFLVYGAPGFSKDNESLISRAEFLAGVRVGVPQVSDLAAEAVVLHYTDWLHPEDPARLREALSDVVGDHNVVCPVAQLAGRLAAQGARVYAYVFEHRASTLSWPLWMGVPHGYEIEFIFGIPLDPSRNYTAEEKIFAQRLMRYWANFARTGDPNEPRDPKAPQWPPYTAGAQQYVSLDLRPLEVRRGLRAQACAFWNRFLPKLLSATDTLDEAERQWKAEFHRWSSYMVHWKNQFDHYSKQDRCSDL

Consider `O=C(COc1cc(F)ccc1[N+](=O)[O-])NCC1CCN(Cc2ccccc2)CC1`, for which, in data set [1], the inhibition stood at 54%. Besides, the IC50 was found to be 0.103 µM in data set [2] and 28.1 µM in data set [3].
With `O=C(COc1ccc([N+](=O)[O-])cc1)NCCN1CCN(Cc2ccccc2)CC1`, the IC50 in data set [2] was found to be 0.042 µM; in data set [3], 43.9 µM. The compound also gave an inhibition in [4] of 30%.
On to `O=C(COc1ccc(Cl)cc1[N+](=O)[O-])NCCN1CCN(Cc2ccccc2)CC1`, for which the IC50 at 48 h in [5] and in [14] was over 100 µM each time. Further, the IC50 at 24 h in data set [6] and in data set [9] was over 100 µM throughout. In addition, the outcome in data set [7], in [12] and in data set [15] was Active. The Ratio IC50 turned out to be 3 in data set [8], 21 in [13] and 1760 in [17]. The log(activity) in data set [10] was -1.81; in [11] it was 2.89. The figures for the IC50 in data set [2], in data set [3] and in data set [16] were 0.0008 µM, 41.6 µM and 1.41 µM, respectively.
As for `Cc1cc(Br)cc(C)c1OCC(=O)NCCN1CCN(Cc2ccccc2)CC1`, the IC50 in data set [2] amounted to 0.09 µM; in data set [3], 40.8 µM; in data set [16], 4.1 µM.
As to `O=C(COc1cc(F)ccc1[N+](=O)[O-])NCCN1CCN(Cc2ccccc2)CC1`, the IC50 at 48 h in [5] and in [14] was over 100 µM in each case. The IC50 at 24 h in data set [6] and in [9] was over 100 µM in each case. Moreover, the values for the IC50 in [2], in [3] and in data set [16] were 0.0028 µM, 49.6 µM and 5.01 µM, respectively. In addition, the Ratio IC50 is 6 in data set [13] and 1790 in data set [17].
On to `O=C(COc1ccc(-c2ccccc2)cc1)NCC1CCN(Cc2ccccc2)CC1`, for which the IC50 in [2] was determined as 1.7 µM; in [3], 23.3 µM; in data set [16], 5.58 µM.
In the same order, the values of `O=C(COc1ccc(Cl)cc1[N+](=O)[O-])NCC1CCN(Cc2ccccc2)CC1` are 0.122 µM, 23.3 µM and 4.7 µM.
In data set [1], `COc1ccc(OCC(=O)NCC2CCN(Cc3ccccc3)CC2)cc1` had an inhibition of 55%. Moreover, the IC50 in data set [2] came to 0.88 µM; in data set [3] it was 40.8 µM.
For `O=C(COc1ccc(CCc2ccccc2)cc1)NCCN1CCN(Cc2ccccc2)CC1`, the values for the IC50 at 48 h in data set [5] and in [14] were 34.8 µM and 15.8 µM, respectively. The IC50 at 24 h was 27.8 µM in [6] and 41.6 µM in data set [9]. The inhibition in data set [1] turned out to be 45%; in [4], 30%. For the same compound, the IC50 in [2] stood at 0.9 µM; in data set [3] it was 16.8 µM.
As to `O=C(COc1ccc(CCc2ccccc2)cc1)NCC1CCN(Cc2ccccc2)CC1`, the IC50 in data set [2] was 0.135 µM; in [3], 23.8 µM; in data set [16] it was 5.08 µM.
In the same order, the values of `Cc1cc(Br)cc(C)c1OCC(=O)NCC1CCN(Cc2ccccc2)CC1` are 0.595 µM, 28.6 µM and 2.22 µM.
The compound `O=C(COc1ccc(Cc2ccccc2)cc1)NCC1CCN(Cc2ccccc2)CC1` registered an inhibition in [1] of 37%. Moreover, the IC50 in [2] is 1.27 µM; in [3], 21.9 µM.
Take `COc1ccc(OCC(=O)NCCN2CCN(Cc3ccccc3)CC2)cc1`: the inhibition was determined as 25% in data set [1] and 30% in [4]. The IC50 in data set [2] amounted to 0.3 µM; in data set [3] it was 51.9 µM.
As for `O=C(COc1ccccc1C(F)(F)F)NCC1CCN(Cc2ccccc2)CC1`, the IC50 came out at 0.767 µM in [2], 38.2 µM in data set [3] and 1.02 µM in [16].
The compound `O=C(COc1ccc([N+](=O)[O-])cc1)NCC1CCN(Cc2ccccc2)CC1` returned an inhibition in data set [1] of 24%. In addition, the IC50 worked out at 0.509 µM in data set [2] and 28.5 µM in data set [3].
Consider `O=C(COc1ccc(Cl)cc1)NCC1CCN(Cc2ccccc2)CC1`, for which the IC50 at 48 h in data set [5] and in data set [14] was over 100 µM in each case. Further, the IC50 at 24 h in data set [6] and in [9] was over 100 µM each time. Further, the IC50 in data set [2] came to 1.68 µM; in [3], 20.9 µM; in data set [16], 5.61 µM. In [4], this compound showed an inhibition of 30%.
`O=C(COc1ccccc1C(F)(F)F)NCCN1CCN(Cc2ccccc2)CC1`: the IC50 in data set [2] was determined as 0.136 µM; in data set [3], 55.1 µM; in data set [16], 0.503 µM.
Consider `O=C(COc1ccc(Cc2ccccc2)cc1)NCCN1CCN(Cc2ccccc2)CC1`, for which the inhibition in [1] came out at 29%. Besides, the IC50 in data set [2] was 0.993 µM; in data set [3] it was 23.6 µM.
As to `O=C(COc1ccc(-c2ccccc2)cc1)NCCN1CCN(Cc2ccccc2)CC1`, the 50% inhibitory concentration (IC50) in data set [2] is 0.735 µM; in data set [3], 63.9 µM; in data set [16], 0.969 µM.
Regarding `O=C(Oc1ccc([N+](=O)[O-])cc1)N1CCN(Cc2cccc(Oc3ccccc3)c2)CC1`, the IC50 in [3] came out at 0.019 µM.
Consider `O=C(COc1ccc(Cl)cc1)NCCN1CCN(Cc2ccccc2)CC1`, for which the IC50 was 0.189 µM in data set [2], over 100 µM in data set [3] and 2.15 µM in data set [16]. In data set [4], this compound showed an inhibition of 30%.
